Results from ChEMBL document CHEMBL4680082 (J Med Chem, 2016).
pEC50: −log10 of the molar value. Where “and” joins values, the source holds several entries; their conditions need not be identical. Equal values may be shown once.

Legend:
[1] = target: T1, 5-hydroxytryptamine receptor 2B (Homo sapiens, UniProt P41595); experiment: Agonist activity at human 5-HT2B receptor expressed in human Flp-In-293 cells assessed as induction of calcium flux incubated for 1 hr by Fluo-4 direct dye based FLIPR assay relative to 5-HT; type: functional, cell-based
T1 sequence (P41595 whole entry): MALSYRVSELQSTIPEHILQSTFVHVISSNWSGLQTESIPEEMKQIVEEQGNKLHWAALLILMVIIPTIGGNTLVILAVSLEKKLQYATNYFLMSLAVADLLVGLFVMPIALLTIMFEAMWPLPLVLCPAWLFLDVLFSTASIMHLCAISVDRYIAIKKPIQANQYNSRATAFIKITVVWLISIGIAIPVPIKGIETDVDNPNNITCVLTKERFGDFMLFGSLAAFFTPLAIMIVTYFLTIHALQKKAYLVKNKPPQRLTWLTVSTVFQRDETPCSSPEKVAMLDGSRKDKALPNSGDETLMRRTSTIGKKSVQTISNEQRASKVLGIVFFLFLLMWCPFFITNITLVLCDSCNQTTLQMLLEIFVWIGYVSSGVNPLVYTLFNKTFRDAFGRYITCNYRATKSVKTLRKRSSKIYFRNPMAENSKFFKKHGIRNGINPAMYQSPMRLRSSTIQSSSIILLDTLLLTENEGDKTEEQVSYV

[2] = target: T1, 5-hydroxytryptamine receptor 2B; experiment: Agonist activity at human 5-HT2B receptor expressed in human Flp-In-293 cells assessed as induction of calcium flux by measuring log(Emax/EC50) incubated for 1 hr by Fluo-4 direct dye based FLIPR assay; type: functional, cell-based
[3] = target: T2, 5-hydroxytryptamine receptor 2A (Homo sapiens, UniProt P28223)
T2 sequence (P28223 whole entry): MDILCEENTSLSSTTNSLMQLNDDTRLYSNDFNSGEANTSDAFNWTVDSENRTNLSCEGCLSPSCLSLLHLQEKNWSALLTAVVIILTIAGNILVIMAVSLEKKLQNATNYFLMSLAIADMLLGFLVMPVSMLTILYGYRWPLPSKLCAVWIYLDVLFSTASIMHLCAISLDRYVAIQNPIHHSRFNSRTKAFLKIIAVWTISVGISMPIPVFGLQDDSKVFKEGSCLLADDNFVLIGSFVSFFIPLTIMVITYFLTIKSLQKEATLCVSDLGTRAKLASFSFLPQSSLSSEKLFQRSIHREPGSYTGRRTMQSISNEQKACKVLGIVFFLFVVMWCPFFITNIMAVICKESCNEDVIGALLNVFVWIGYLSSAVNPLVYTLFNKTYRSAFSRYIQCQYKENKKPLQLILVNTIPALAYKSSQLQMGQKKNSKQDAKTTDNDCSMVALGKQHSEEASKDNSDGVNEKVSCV

[4] = target: T2, 5-hydroxytryptamine receptor 2A; experiment: Agonist activity at human 5-HT2A receptor expressed in human Flp-In-293 cells assessed as induction of calcium flux by measuring log(Emax/EC50) incubated for 1 hr by Fluo-4 direct dye based FLIPR assay; type: functional, cell-based
[5] = target: T1, 5-hydroxytryptamine receptor 2B
[6] = target: T3, 5-hydroxytryptamine receptor 2C (Homo sapiens, UniProt P28335);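 also: Agonist-induced calcium flux in Flp-In-293 cells expressing the human receptor, read by FLIPR with Fluo-4 Direct dye after 1 hr incubation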
T3 sequence (P28335 whole entry): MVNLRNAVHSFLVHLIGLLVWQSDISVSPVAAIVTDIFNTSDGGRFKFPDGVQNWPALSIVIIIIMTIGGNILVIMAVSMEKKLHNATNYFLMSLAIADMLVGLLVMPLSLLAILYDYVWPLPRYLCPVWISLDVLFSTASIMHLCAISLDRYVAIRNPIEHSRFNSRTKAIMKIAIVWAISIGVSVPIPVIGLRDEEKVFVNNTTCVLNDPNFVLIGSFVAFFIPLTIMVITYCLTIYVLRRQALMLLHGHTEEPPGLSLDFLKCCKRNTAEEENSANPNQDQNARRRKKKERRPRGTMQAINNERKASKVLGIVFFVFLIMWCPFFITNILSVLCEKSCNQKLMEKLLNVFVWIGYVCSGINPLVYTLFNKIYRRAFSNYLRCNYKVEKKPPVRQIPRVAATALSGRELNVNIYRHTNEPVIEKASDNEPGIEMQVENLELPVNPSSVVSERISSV

[7] = target: T4, 5-hydroxytryptamine receptor 2C (Homo sapiens) (UniProt P28335); experiment: Agonist activity at human 5-HT2C receptor expressed in human Flp-In-293 cells assessed as induction of calcium flux incubated for 1 hr by Fluo-4 direct dye based FLIPR assay relative to 5-HT; type: functional, cell-based; details: filed as agonist
T4 sequence (whole entry): T3 sequence (P28335 whole entry)

[8] = target: T2, 5-hydroxytryptamine receptor 2A; experiment: Agonist activity at human 5-HT2A receptor expressed in human Flp-In-293 cells assessed as induction of calcium flux incubated for 1 hr by Fluo-4 direct dye based FLIPR assay relative to 5-HT; type: functional, cell-based
[9] = target: T4, 5-hydroxytryptamine receptor 2C (Homo sapiens); experiment: Agonist activity at human 5-HT2C receptor expressed in human Flp-In-293 cells assessed as induction of calcium flux by measuring log (Emax/EC50) incubated for 1 hr by Fluo-4 direct dye based FLIPR assay; type: functional, cell-based
[10] = target: T4, 5-hydroxytryptamine receptor 2C (Homo sapiens); experiment: Agonist activity at human 5-HT2C INI receptor expressed in human HEK293 cells assessed as induction of beta-arrestin-2 recruitment incubated for 20 hrs by Tango assay relative to 5HT; type: cell-based; details: filed as agonist
How it was run: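 Tango assay in HTLA cells (HEK line expressing TEV-fused β-arrestin-2 and tTA-driven luciferase) transfected with 5-HT2C INI–tTA fusion carrying a TEV site. Cells were stimulated with the same dilutions used for FLIPR, 20 h at 37 °C and 5% CO2, then lysed with Bright-Glo for 20 min at room temperature and read by luminescence. Data normalized to % 5-HT and fitted sigmoidally; n = 3 in triplicate. Bias from log(Emax/EC50).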

Structure (SMILES)	Emax ([1]; filed as agonist) [%]	log(ratio) [2]	pEC50 [3]	log(ratio) [4]	pEC50 [5]	pEC50 [6]	Emax [7] [%]	Emax ([8]; filed as agonist) [%]	log(ratio) [9]	Emax [1] [%]	Emax [8] [%]	Emax [10] [%]
COc1ccc2occc2c1[C@@H]1C[C@H]1CN	55	5.88	6.96	6.78	6.14	8.17 and 8.18	96	66	8.16	–	–	–
CCc1cc2c([C@@H]3C[C@H]3CN)c(OC)ccc2o1	–	–	–	–	–	7.00	88	–	–	–	–	–
COc1ccc2c(c1[C@H]1C[C@@H]1CN)CCO2	70	6.96	6.93	6.89	7.11	8.05	101	90	8.05	–	–	–
C=C(F)COc1ccc2occc2c1[C@@H]1C[C@H]1CN	–	–	–	–	6.23	7.00	93	–	–	29	–	–
NC[C@@H]1C[C@H]1c1c(OCCF)ccc2c1CCO2	–	–	5.71	–	–	6.52	79	55	–	–	–	–
CCOc1ccc2c(c1[C@@H]1C[C@H]1CN)CCO2	–	5.58	6.01	5.55	6.11	7.39	105	–	7.41	30	35	–
CCOc1ccc2occc2c1[C@@H]1C[C@H]1CN	–	–	6.23	–	–	7.59	107	–	–	–	15	–
C=CCOc1ccc2c(c1[C@@H]1C[C@H]1CN)CCO2	–	–	–	–	–	7.03	90	–	–	–	–	–
C=CCOc1ccc2occc2c1[C@@H]1C[C@H]1CN	–	–	–	–	–	7.25	101	–	–	–	–	–
CCCOc1ccc2c(c1[C@@H]1C[C@H]1CN)CCO2	–	–	–	–	–	7.02	94	–	–	–	–	–
CC(C)Oc1ccc2occc2c1[C@H]1C[C@@H]1CN	–	6.35	6.53	6.42	6.76	8.21	99	79	8.2	39	–	–
C[C@H]1CNCCc2ccc(Cl)cc21	–	–	–	–	–	–	–	–	–	–	–	91
CCOc1ccc2c(c1[C@H]1C[C@@H]1CN)CCO2	58	7.03	6.95	6.86	7.23 and 7.27	8.57	106	81	8.59	–	–	–
CCCOc1ccc2occc2c1[C@@H]1C[C@H]1CN	–	–	–	–	–	7.06	88	–	–	–	–	–
NC[C@H]1C[C@@H]1c1c(OCC2CC2)ccc2c1CCO2	–	–	6.12	–	6.57	7.59	95	–	–	–	–	–
NC[C@@H]1C[C@H]1c1c(OCC2CC2)ccc2occc12	–	–	–	–	6.29 and 6.28	6.95	87	–	–	27	–	–
COc1ccc2c(c1[C@@H]1C[C@H]1CN)CCO2	45	6.21	6.53	6.35	6.55	7.72	102	66	7.73	–	–	–
C=C(C)COc1ccc2occc2c1[C@@H]1C[C@H]1CN	–	–	–	–	6.13	6.58	70	–	–	33	–	–

Structure (SMILES)	Emax ([1]; filed as agonist) [%]	log(ratio) [2]	pEC50 [3]	log(ratio) [4]	pEC50 [5]	pEC50 [6]	Emax [7] [%]	Emax ([8]; filed as agonist) [%]	log(ratio) [9]	Emax [1] [%]	Emax [8] [%]	Emax [10] [%]
CCCOc1ccc2oc(CC)cc2c1[C@H]1C[C@@H]1CN	–	–	–	–	–	7.09	–	–	–	–	–	–
C=C(F)COc1ccc2occc2c1[C@H]1C[C@@H]1CN	–	–	6.45	–	6.89	8.04	103	–	–	38	–	–
NC[C@H]1C[C@@H]1c1c(OCC2CC2)ccc2occc12	–	–	6.34	–	6.74	7.92	99	–	–	27	–	–
CCc1cc2c([C@H]3C[C@@H]3CN)c(OC)ccc2o1	–	–	6.03	–	7.22	8.57	101	–	–	–	–	–
CCOc1ccc2oc(CC)cc2c1[C@H]1C[C@@H]1CN	–	–	5.58 and 5.59	–	6.51	7.82	100	–	–	–	–	–
CCc1cc2c([C@@H]3C[C@H]3CN)c(OCCF)ccc2o1	–	–	–	–	–	7.09	84	–	–	–	–	–
CC(C)Oc1ccc2occc2c1[C@@H]1C[C@H]1CN	–	5.74	6.03	5.61	6.34	7.68	97	–	7.66	25	38	–
C=C(C)COc1ccc2occc2c1[C@H]1C[C@@H]1CN	40	–	6.59	–	6.82	7.60	99	–	–	–	–	–
NC[C@@H]1C[C@H]1c1c(OCCF)ccc2occc12	–	–	6.41	–	6.35	7.48	98	–	–	34	22	–
NC[C@@H]1C[C@H]1c1c(OCC2CC2)ccc2c1CCO2	–	–	–	–	–	6.55	65	–	–	–	–	–
CCOc1ccc2occc2c1[C@H]1C[C@@H]1CN	–	–	6.95	–	7.08	8.59	106	74	–	–	–	–
CCCOc1ccc2occc2c1[C@H]1C[C@@H]1CN	–	–	6.41	–	–	8.00	98	–	–	–	–	–
COc1ccc2occc2c1[C@H]1C[C@@H]1CN	64	6.76	7.43	7.37	6.95	8.80	93	86	8.76	–	–	–
CCc1cc2c([C@H]3C[C@@H]3CN)c(OCC3CC3)ccc2o1	–	–	–	–	–	6.86	101	–	–	–	–	–
CCc1cc2c([C@@H]3C[C@H]3CN)c(OCC3CC3)ccc2o1	–	–	–	–	–	6.35	69	–	–	–	–	–
CCCOc1ccc2c(c1[C@H]1C[C@@H]1CN)CCO2	–	–	6.13	–	6.59	7.70	104	–	–	–	–	–
CCOc1ccc2oc(CC)cc2c1[C@@H]1C[C@H]1CN	–	–	–	–	–	6.94	76	–	–	–	–	–
